This is a sample that favours compounds with a hit; in the whole collection about 4.5% have one here.
GPR7 antag: GPR7 receptor antagonists, primary screen, cell-based, fluorescence, single concentration | Neuropeptides B/W receptor type 1 (Homo sapiens), P48145 | GPR7-expressing cells, fluorescence antagonist assay | inhibition, % at 4.4 µM | 290,000 compounds, 1.1% hits; in the data active means inhibition above about 16%, passing the limit was not always enough;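 further: cells stimulated with the agonist NPW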
Target sequence (P48145 whole entry, looked up): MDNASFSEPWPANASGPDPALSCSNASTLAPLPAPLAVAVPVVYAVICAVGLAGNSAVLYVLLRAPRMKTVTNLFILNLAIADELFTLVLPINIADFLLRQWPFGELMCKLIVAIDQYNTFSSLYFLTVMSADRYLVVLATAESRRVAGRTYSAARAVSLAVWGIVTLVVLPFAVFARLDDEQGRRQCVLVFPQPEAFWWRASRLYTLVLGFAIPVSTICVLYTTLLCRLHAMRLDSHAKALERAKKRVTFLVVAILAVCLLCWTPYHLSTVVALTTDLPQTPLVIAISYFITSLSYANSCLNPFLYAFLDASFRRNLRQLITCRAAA
TAAR1 antagonist: human TAAR1 antagonists, primary screen, Fluo-8 calcium fluorescence, CHO RD-HGA16 cells; 360,000 compounds, 1.5% hits; Trace amine-associated receptor 1 (Homo sapiens), Q96RJ0; antagonist; inhibition, % at 3 µM;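 active means inhibition above a per-plate cutoff, the mean inhibition of test compounds on that plate plus 3 SD, cut at about 49% in these data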
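Assay system: RD-HGA16 CHO cells with stable hTAAR1 and Gα16 / Reagent: EC80 β-phenethylamine stimulus / Doses: 3 µM, single point / Timing: dye loading 75 min at 37 °C, then 30 min room temperature / Measured by: Fluo-8 intracellular calcium dye fluorescence, real-time kinetic reads / Controls: vehicle wells and EC80 agonist wells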
TAAR1 agonist: human TAAR1 agonists, primary screen, Fluo-8 calcium fluorescence, CHO RD-HGA16 cells; 360,000 compounds, 0.99% hits; AID 624467, 2012; vehicle wells 0%, saturating PEA agonist 100%; Trace amine-associated receptor 1 (Homo sapiens), Q96RJ0; activation, % at 3 µM;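 active means activation above the mean activation of all test compounds in the run plus 3 SD, cut at about 38% in these data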
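Assay system: CHO-derived RD-HGA16 cells with stable Gα16 and human TAAR1; timing: 17-24 h seeding, 75 min 37 °C dye, 30 min RT; read-out: % activation from peak over basal fluorescence ratio, DMSO-to-PEA scaled; measured by: kinetic Fluo-8 calcium fluorescence; benchmarks: low control DMSO, high control PEA (EC100); doses: 3 µM single concentration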
OX1R antag-1: antagonists of human orexin 1 receptor (OX1R); Orexin/Hypocretin receptor type 1 (Homo sapiens), O43613; OX1R-expressing cells, FRET antagonist read-out; inhibition, % at 6.6 µM; 330,000 compounds, 1.8% hits; in the data active means inhibition mostly above about 38%, no sharp cut-off; inactive means mostly below about 40%
Target sequence (O43613 whole entry, looked up): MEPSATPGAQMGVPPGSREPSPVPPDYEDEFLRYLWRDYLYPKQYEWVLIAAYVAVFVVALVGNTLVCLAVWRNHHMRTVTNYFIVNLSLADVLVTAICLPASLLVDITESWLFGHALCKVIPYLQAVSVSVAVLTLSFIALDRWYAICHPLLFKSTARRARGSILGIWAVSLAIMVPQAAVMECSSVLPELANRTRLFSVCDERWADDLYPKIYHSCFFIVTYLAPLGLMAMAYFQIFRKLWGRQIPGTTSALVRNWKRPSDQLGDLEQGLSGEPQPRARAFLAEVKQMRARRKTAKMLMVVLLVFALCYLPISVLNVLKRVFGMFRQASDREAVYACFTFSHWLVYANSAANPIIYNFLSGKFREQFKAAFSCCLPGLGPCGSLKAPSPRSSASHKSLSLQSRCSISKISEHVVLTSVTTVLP
OX1R antag-2: OX1R (HCRTR1) antagonists, primary screen, fluorescence, CHO/OX1R cells, Fluo-8 calcium, orexin A. Fluo-8 calcium fluorescence. 330,000 compounds, 0.43% hits. inhibition, % at 5 µM. Orexin/Hypocretin receptor type 1 (Homo sapiens), O43613;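 active means inhibition above its plate's threshold, mean inhibition of all tested compounds on the plate plus 3 SD, cut at about 37% in these data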
CHO parental Ca: ATP-evoked calcium signal inhibitors, parental CHO, primary screen, counter-screen for OX1R antagonist project, cell-based, fluorescence, Fluo-8 calcium dye; parental CHO-K1, ATP-induced calcium, Fluo-8 fluorescence; inhibition, % at 5.6 µM; 330,000 compounds, 0.63% hits; AID 463079, 2010;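 active means inhibition above that plate's mean sample inhibition plus 3 SD, cut at about 26% in these data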
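Material: parental CHO cells / Compound: single nominal dose of 5.6 µM per compound / Signal: Fluo-8 fluorescence / Replicates: singlicate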
OX1R Ca confirm: OX1R (HCRTR1) antagonists, confirmation, fluorescence, CHO/OX1R cells, Fluo-8 calcium, orexin A. shares compounds with OX1R antag-2. orexin A calcium Fluo-8 fluorescence. inhibition, % at 5 µM. 1,100 compounds, 38% hits. AID 492963, 2010; in the data active means inhibition above about 29%
CHO Ca counter: ATP-evoked calcium inhibition in parental CHO, counter-screen for OX1R antagonist project, cell-based, fluorescence, CHO-K1, triplicate | shares compounds with OX1R antag-2 | ATP-induced calcium, Fluo-8 fluorescence | inhibition, % at 5.6 µM | 1,100 compounds, 9.3% hits | AID 492965, 2010;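 active means inhibition above a per-plate limit, the mean inhibition of that plate's test compounds plus 3 SD, cut at about 25% in these data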
OX1R HTRF conf: OX1R (HCRTR1) antagonists, confirmation, cell-based, HTRF | shares compounds with OX1R antag-1 | OX1R-expressing cells, HTRF antagonist assay | inhibition, % at 6.6 µM | 1,800 compounds, 49% hits | AID 492964, 2010; in the data active means inhibition above about 55%;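 further: CHO cells expressing OX1R stimulated with orexin A at about EC80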
CHO-K1 HTRF: signal inhibition in parental CHO-K1 cells, counter-screen for OX1R antagonist project, cell-based, HTRF. shares compounds with OX1R antag-1. HTRF counterscreen. inhibition, % at 6.6 µM. 1,800 compounds, 48% hits. AID 493232, 2011; in the data active means inhibition above about 17%
Large screens that a line does not name were inactive (follow-up assays come after a bar, where shown).

CSc1nc2ccc3nc(NC(=O)c4cccs4)sc3c2s1	OX1R antag-1 81.0, OX1R antag-2 56.4 | OX1R Ca confirm 84.8 | CHO Ca counter inactive | OX1R HTRF conf 94.8 | CHO-K1 HTRF inactive
CC(C)NC(=O)C1CCCN(S(=O)(=O)c2cccs2)C1 (stereo not drawn)	none
CSc1cccc(NC(=O)C2CCCN2S(=O)(=O)c2ccc(Br)s2)c1 (stereo not drawn)	OX1R antag-1 89, OX1R antag-2 98 | OX1R Ca confirm 93 | CHO Ca counter inactive | OX1R HTRF conf 91 | CHO-K1 HTRF inactive
COCC(=O)N[C@H]1C=C[C@@H](CC(=O)NCc2ccccc2OC)O[C@@H]1CO	none (no result: GPR7 antag, OX1R antag-1, OX1R antag-2, CHO parental Ca)
Cc1cc(C)cc(N(C(=O)c2ccccn2)C(C(=O)NC2CCCCC2)c2cccs2)c1 (stereo not drawn)	OX1R antag-1 64.0, OX1R antag-2 47.9 | OX1R Ca confirm inactive | CHO Ca counter inactive | OX1R HTRF conf 67.3 | CHO-K1 HTRF inactive
Cc1ccc2nc(SCC(=O)c3ccc4c(c3)OCO4)[nH]c2c1	none
O=C(Nc1cccc(S(=O)(=O)Nc2ccc(SC(F)F)cc2)c1)C1CCC1	none (no result: GPR7 antag) | OX1R Ca confirm inactive | CHO Ca counter inactive
CC(/C=N/NC(=O)c1cc(-c2cccs2)[nH]n1)=C\c1ccccc1	OX1R antag-1 88, OX1R antag-2 45 | OX1R Ca confirm 45 | CHO Ca counter inactive | OX1R HTRF conf 73 | CHO-K1 HTRF inactive
CCn1c(SCC(=O)Nc2nc(-c3ccccc3)cs2)nnc1-c1ccccc1O	OX1R antag-1 86.3, OX1R antag-2 79.1 | OX1R Ca confirm inactive | CHO Ca counter inactive | OX1R HTRF conf 86.0 | CHO-K1 HTRF inactive
COc1ccc(Cl)cc1C(=O)OCC(=O)NCCNC(=O)COC(=O)c1cc(Cl)ccc1OC	OX1R antag-1 58.8 | OX1R Ca confirm inactive | CHO Ca counter 41.8 | OX1R HTRF conf 70.7 | CHO-K1 HTRF inactive
CCN1CCN(C(=O)NS(=O)(=O)c2ccc(C)cc2)CC1	none (no result: OX1R antag-1, OX1R antag-2, CHO parental Ca)
C=C(C)C(COc1c2occc2cc2ccc(=O)oc12)OC(C)(C)C(O)COc1c2occc2cc2ccc(=O)oc12 (stereo not drawn)	TAAR1 antagonist 58, OX1R antag-1 84, OX1R antag-2 61 (no result: GPR7 antag) | OX1R Ca confirm 39 | CHO Ca counter inactive | OX1R HTRF conf 88 | CHO-K1 HTRF inactive
COc1ccc(/C=C/c2nc(-c3ccccc3O)n[nH]2)cc1OC	OX1R antag-1 103, OX1R antag-2 72 | OX1R Ca confirm 67 | CHO Ca counter inactive | OX1R HTRF conf 92 | CHO-K1 HTRF inactive
O=C(Nc1cccc(Cl)c1)Nc1ccnc(-c2cccnc2)n1	TAAR1 antagonist 55.4, OX1R antag-1 67.0, OX1R antag-2 40.6 | OX1R Ca confirm inactive | CHO Ca counter inactive | OX1R HTRF conf 68.5 | CHO-K1 HTRF inactive
Nn1c(-c2cccs2)nc2sc3c(c2c1=O)CCCC3	OX1R antag-1 111.1, OX1R antag-2 44.9 | OX1R Ca confirm inactive | CHO Ca counter inactive | OX1R HTRF conf 81.4 | CHO-K1 HTRF inactive
COc1ccc(C)cc1NC(=O)c1ccccc1NS(=O)(=O)c1ccc(Cl)s1	OX1R antag-1 62 | OX1R Ca confirm inactive | CHO Ca counter 46 | OX1R HTRF conf inactive | CHO-K1 HTRF inactive
O=C(OCCN1C(=O)c2cccc3c(N4CCOCC4)ccc(c23)C1=O)c1ccc(Cl)cc1Cl	none
COC(=O)C(C(C)=O)C1=C/C(=N\S(=O)(=O)c2ccc(C)cc2)c2ccccc2C1=O (stereo not drawn)	OX1R antag-1 106.4, OX1R antag-2 96.7 (no result: TAAR1 antagonist, TAAR1 agonist) | OX1R Ca confirm 50.2 | CHO Ca counter inactive | OX1R HTRF conf 93.7 | CHO-K1 HTRF inactive
O=C(NC(Cc1c[nH]c2ccccc12)C(=O)N/N=C/c1cccnc1)c1cccs1 (stereo not drawn)	OX1R antag-1 71 | OX1R Ca confirm inactive | CHO Ca counter inactive | OX1R HTRF conf inactive | CHO-K1 HTRF inactive
Cc1[nH]c2ccccc2c1C(=O)CSc1nc2ccccc2[nH]1	TAAR1 antagonist 54.6, OX1R antag-1 79.6, OX1R antag-2 53.8 | OX1R Ca confirm 37.6 | CHO Ca counter inactive | OX1R HTRF conf 90.6 | CHO-K1 HTRF inactive
COc1cc(/C=C2\SC(=Nc3ccccc3)N(CCc3c[nH]c4ccccc34)C2=O)ccc1OC(C)C(=O)O (stereo not drawn)	none
COc1ccccc1CN1C[C@@H]2C[C@@H](c3[nH]c4c(C)cccc4c3C)N3CCC[C@@]23C1=O	none
Cn1c(CNc2nc(-c3ccccc3)cs2)nnc1SCC(=O)N1CCc2ccccc21	OX1R antag-1 80, OX1R antag-2 47 | OX1R Ca confirm inactive | CHO Ca counter inactive | OX1R HTRF conf inactive | CHO-K1 HTRF inactive
COc1ccc(N2c3ccccc3CN(Cc3ccccc3)CC2Cc2cc(OC)c(OC)c(OC)c2)cc1 (stereo not drawn)	none (no result: GPR7 antag, OX1R antag-1, OX1R antag-2, CHO parental Ca)
Fc1ccc2nc3[nH]c4ccccc4c3nc2c1	OX1R antag-1 97.8 | OX1R Ca confirm inactive | CHO Ca counter inactive | OX1R HTRF conf 64.3 | CHO-K1 HTRF inactive
CSc1cccc(NC(=O)C2CCCN(S(=O)(=O)c3cccs3)C2)c1 (stereo not drawn)	OX1R antag-1 61, OX1R antag-2 42 | OX1R Ca confirm 50 | CHO Ca counter inactive | OX1R HTRF conf 78 | CHO-K1 HTRF inactive
CCc1ccc(C2CC(c3ccc(C)cc3)Nc3nc(N)nn32)cc1 (stereo not drawn)	none
CCN(C(=O)c1cccc(Br)c1)C1CCS(=O)(=O)C1 (stereo not drawn)	none (no result: GPR7 antag)
O=C(Nc1sc2c(c1C(=O)NCC1CCCO1)CCCC2)c1cccs1 (stereo not drawn)	OX1R antag-1 40, OX1R antag-2 48 | OX1R Ca confirm inactive | CHO Ca counter inactive | OX1R HTRF conf inactive | CHO-K1 HTRF inactive
CNC(=O)C1CN(C(=O)c2cccc(S(=O)(=O)N3c4ccccc4CC3C)c2)c2ccccc2O1 (stereo not drawn)	OX1R antag-1 40.1 (no result: GPR7 antag) | OX1R Ca confirm inactive | CHO Ca counter inactive | OX1R HTRF conf 59.0 | CHO-K1 HTRF inactive
CCC(C(=O)Nc1cccc(C(=O)O)c1C)c1ccccc1 (stereo not drawn)	none

Compound activity from PubChem.
